Measured values taken from ChEMBL document CHEMBL3774372, “Design, physico-chemical properties and biological evaluation of some new N-[(phenoxy)alkyl]- and N-{2-[2-(phenoxy)ethoxy]ethyl}aminoalkanols as anticonvulsant agents” (Bioorg Med Chem, 2016).
Calls of active or inactive are those of the source. The calls are words filed in the database; no cut-off is given here.

Tests used:
[1] = test system: Rattus norvegicus; test: Anticonvulsant activity in pilocarpine-induced status epilepticus Sprague-Dawley rat model at 100 mg/kg, ip after 2 hrs during post stage 3 seizure; type: functional, organism-based
Summary of the method: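 Rats given pilocarpine 50 mg/kg ip and observed to first convulsive seizure (Racine stage 3–5, time zero); test drug then given ip in 0.5% methylcellulose. Efficacy = halting further stage 3–5 convulsive seizures; scored protected/tested, time after first stage 3 seizure.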

[2] = Ratio of drug level in brain to plasma in CD1 mouse at 1 mg/kg, iv administered as single dose measured after 60 mins by LC/ESI-MS/MS analysis; type: ADME, organism-based; conditions: brain and plasma, read-out: BPR
[3] = Ratio of drug level in brain to plasma in CD1 mouse at 1 mg/kg, iv administered as single dose measured after 120 mins by LC/ESI-MS/MS analysis; type: ADME, organism-based; conditions: brain and plasma, read-out: BPR
[4] = test system: Mus musculus; test: Anticonvulsant activity in ip dosed mouse assessed as protection against subcutaneous pentylenetetrazol-induced seizures measured after […]; type: functional
[5] = test system: Rattus norvegicus; test: Toxicity in pilocarpine-induced status epilepticus Sprague-Dawley rat model assessed as average weight change at 100 mg/kg, ip measured 24 hrs post first stage 3 seizure; type: organism-based; conditions: in vivo
[6] = test system: Vibrio harveyi; test: Mutagenicity in Vibrio harveyi BB7 assessed as number of colonies after 48 hrs (reference value: 13 to 14 no_unit); type: ADME, organism-based; conditions: in vivo
Summary of the method: (§1)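 Vibrio harveyi mutagenicity test: test compound was added to exponentially growing cultures (A600 = 0.1, 30 °C) and grown to OD600 0.3–0.4. Then 5 × 10^6 cells were plated on BOSS agar with neomycin (final 100 µg/mL) and incubated 48 h at 30 °C. Neomycin-resistant colonies were counted. Triplicate; controls were water, DMSO and NQNO 40 ng/mL.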

[7] = test system: Vibrio harveyi; test: Mutagenicity in Vibrio harveyi BB7X assessed as number of colonies after 48 hrs (reference value: 15 to 16 no_unit); type: ADME, organism-based; conditions: in vivo; summary of the method: as §1
[8] = test system: Vibrio harveyi; test: Antimutagenic activity against Vibrio harveyi BB7M assessed as inhibition of NQNO-induced mutagenicity after 48 hrs; type: functional
Summary of the method: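 V. harveyi cultures grown exponentially to A600 0.1 at 30 °C, exposed to test compound for 15 min, then to NQNO, and grown on to A600 0.3–0.4. 5 × 10⁶ cells plated on BOSS agar with neomycin (100, final). Neomycin-resistant colonies counted after 48 h at 30 °C. Result given as % inhibition of NQNO mutagenicity; three independent repeats.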

[9] = Retention time of the compound in mouse liver microsomes at 20 uM preincubated for 15 mins followed by addition of NADPH-regenerating system measured after 5 to 90 mins by […] analysis; type: ADME
Summary of the method: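 Mouse liver microsomes (0.4 mg/mL) with test compound (20 µM) in 100 mM potassium phosphate, pH 7.4, were preincubated 15 min at 37 °C. An NADPH-regenerating system was then added and incubation ran 5–90 min at 37 °C. Levallorphan (20 µM) served as internal standard, and reactions were quenched with perchloric acid. The supernatant was analysed by UPLC/MS. Duplicate incubations.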

[10] = Ratio of drug level in brain to plasma in CD1 mouse at 1 mg/kg, iv administered as single dose measured after 15 mins by LC/ESI-MS/MS analysis; type: ADME, organism-based; conditions: brain and plasma, read-out: BPR
[11] = MRT in CD1 mouse plasma at 1 mg/kg, iv measured up to 240 mins by LC/ESI-MS/MS analysis; type: ADME, organism-based
[12] = test system: Mus musculus; test: Cmax in CD1 mouse plasma at 12.92 mg/kg, ig measured up to 240 mins by LC/ESI-MS/MS analysis; type: ADME, organism-based; parameters: dose 12.92 mg/kg, route […]; conditions: in vivo, po, 4 h
[13] = test system: Mus musculus; test: Volume of distribution in steady state in CD1 mouse plasma at 1 mg/kg, iv measured up to 240 mins by LC/ESI-MS/MS analysis; type: ADME, organism-based; conditions: in vivo, 4 h
[14] = test system: Mus musculus; test: AUC (0 to infinity) in CD1 mouse plasma at 12.92 mg/kg, ig measured up to 240 mins by LC/ESI-MS/MS analysis; type: ADME, organism-based; parameters: dose 12.92 mg/kg, time infinity, route […]; conditions: in vivo, po, 4 h
[15] = test system: Mus musculus; test: AUC (0 to infinity) in CD1 mouse plasma at 12.92 mg/kg, ip measured up to 240 mins by LC/ESI-MS/MS analysis; type: ADME, organism-based; parameters: dose 12.92 mg/kg, route intraperitoneal, time infinity; conditions: in vivo, 4 h
[16] = AUC (0 to infinity) in CD1 mouse brain at 1 mg/kg, iv measured up to 240 mins by LC/ESI-MS/MS analysis; type: ADME, organism-based; parameters: dose 1 mg/kg, route intravenous, time infinity
[17] = Cmax in CD1 mouse brain at 12.92 mg/kg, ig measured up to 240 mins by LC/ESI-MS/MS analysis; type: ADME, organism-based; parameters: dose 12.92 mg/kg, route […]; conditions: po
[18] = Ratio of drug level in brain to plasma in CD1 mouse at 12.92 mg/kg, ip administered as single dose measured after 30 mins by LC/ESI-MS/MS analysis; type: ADME, organism-based; conditions: brain and plasma, read-out: BPR
[19] = Ratio of drug level in brain to plasma in CD1 mouse at 12.92 mg/kg, ip administered as single dose measured after 240 mins by LC/ESI-MS/MS analysis; type: ADME, organism-based; conditions: brain and plasma, read-out: BPR
[20] = in vitro; conditions: mouse, liver microsomes
[21] = test system: Rattus norvegicus; test: Anticonvulsant activity in rat assessed as protection against maximal electric shock-induced seizures at 30 mg/kg, po measured after 1 hr; type: functional, organism-based
Summary of the method: (§2)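 Rats dosed ip or orally as 0.5% methylcellulose suspension; maximal electroshock at listed time. Protection = abolition of hindlimb tonic extension; 4 rats per group, scored protected/tested.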

[22] = test system: Rattus norvegicus; test: Anticonvulsant activity in rat assessed as protection against maximal electric shock-induced seizures at 30 mg/kg, po measured after 2 hrs; type: functional, organism-based; summary of the method: as §2
[23] = test system: Rattus norvegicus; test: Anticonvulsant activity in rat assessed as protection against maximal electric shock-induced seizures at 30 mg/kg, po measured after 4 hrs; type: functional, organism-based; summary of the method: as §2
[24] = test system: Mus musculus; test: Anticonvulsant activity in mouse assessed as protection against 6 Hz psychomotor seizure at 20 mg/kg, ip after 1 hr; type: functional, organism-based
Summary of the method: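 Suspension in 0.5% methylcellulose given ip to mice; corneal stimulation with 0.2 ms monopolar rectangular pulses at 6 Hz for 3 s from a constant current device, mice restrained then released to observation cage. Protected if normal exploratory behaviour resumed within 10 s of stimulation. Scored as protected/tested, 4 mice per group.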

[25] = test system: Mus musculus; test: Anticonvulsant activity in mouse assessed as protection against maximal electric shock-induced seizures at 10 mg/kg, ip measured after 0.5 hrs; type: functional, organism-based
Summary of the method: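 Mice dosed ip with suspension in 0.5% methylcellulose; maximal electroshock applied at the listed time after dosing. Protection = abolition of hindlimb tonic extension component of seizure; reported as animals protected/animals tested.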

[26] = test system: Rattus norvegicus; test: Anticonvulsant activity in rat assessed as protection against maximal electric shock-induced seizures at 30 mg/kg, ip measured after […]; type: functional, organism-based
[27] = target: Prostacyclin receptor (Homo sapiens) (UniProt P43119); test: Displacement of [3H]iloprost from human recombinant Prostanoid IP receptor expressed in HEK293 cells at 10^-5 M; type: cell-based
Prostacyclin receptor (Homo sapiens), sequence (P43119 whole entry): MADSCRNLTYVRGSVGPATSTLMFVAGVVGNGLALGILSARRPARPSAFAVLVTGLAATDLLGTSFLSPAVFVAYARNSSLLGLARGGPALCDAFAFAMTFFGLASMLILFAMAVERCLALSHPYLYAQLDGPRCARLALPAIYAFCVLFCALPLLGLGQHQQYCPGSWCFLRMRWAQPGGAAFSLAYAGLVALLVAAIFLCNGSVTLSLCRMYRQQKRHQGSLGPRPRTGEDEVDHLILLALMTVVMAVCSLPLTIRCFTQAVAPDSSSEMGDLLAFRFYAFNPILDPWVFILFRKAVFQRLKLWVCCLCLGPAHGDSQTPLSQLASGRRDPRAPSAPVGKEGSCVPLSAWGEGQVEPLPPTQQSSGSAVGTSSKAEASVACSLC
Summary of the method: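 Radioligand displacement screen with the test agent at a single 10^-5 M concentration; receptor source and radioligand per target as tabulated (recombinant human cell lines or rat cerebral cortex/urinary bladder).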

Compound: Cc1cccc(C)c1OCCOCCN[C@H](C)CO
- Activity [1]: inactive

Compound: Cc1cccc(C)c1OCCOCCN[C@H](C)CO.Cl
- Kp at 1 h [2]: 3.58
- Kp at 2 h [3]: 6.66
- ED50 [4]: > 45 mg/kg
- Activity [5]: 17.5 g
- Activity [6]: 20
- Activity [7]: 25
- inhibition (INH) [8]: 69%
- Retention_time [9]: 3.81 min
- Kp at […] [10]: 5.36
- MRT [11]: 55.6 min
- Cmax [12]: 950 ng/mL
- Vdss [13]: 0.8997 L/kg
- AUC [14]: 396 ng·h/mL
- AUC [15]: 903 ng·h/mL
- AUC(0-inf) [16]: 5150 ng·h/mL
- Cmax [17]: 1640 ng/mL
- Kp at 0.5 h [18]: 4.25
- Kp at 4 h [19]: 1.94
- half-life at 20 µM [20]: 37 min

Compound: Cc1cccc(C)c1OCCOCCN[C@@H](C)CO
- Activity [21]: inactive
- Activity [22]: inactive
- Activity [23]: inactive
- Activity [24]: inactive
- Activity [25]: inactive
- Activity [26]: Active
- inhibition [27]: -6%
